Laboratory results as given in the array DNA melting data of Ke et al. (doi:10.1101/2024.01.08.574731).

Columns and labels:
[1] = folding enthalpy; higher = less favourable; fluorescence melt of hairpins on a sequencing array, two-state fit; details: sodium 0.088 M
Summary of the method: (§1)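 Library hairpins on a sequenced MiSeq flow cell carried annealed Cy3 and quencher oligos, and their Cy3 fluorescence was imaged in 50 mM Na-HEPES pH 8.0 with 25 mM NaCl, in 2.5 °C steps up to 60 °C. Signals were normalised to Cy3 before quenching and to control constructs. Melting temperature and folding enthalpy were obtained from bootstrapped two-state fits, combined by inverse-variance weighting across four replicates, and the fitted temperatures were then raised by 9.35 °C to match UV melts.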

[2] = melting temperature; fluorescence melt of hairpins on a sequencing array, two-state fit, raised by 9.35 °C to match UV melts; details: sodium 0.088 M
Summary of the method: as §1

Row | Sequence | folding enthalpy [1] | Tm [2]
1 | GATCTAGGGTAGATC ((((((...)))))) | -22.7 kcal/mol | 36.7 °C
2 | GATCTAGTATAGATC ((((((...)))))) | -41.5 kcal/mol | 49.5 °C
3 | GATCTAGTGGTAGATC ((((((....)))))) | -28 kcal/mol | 38 °C
4 | GATCTAGTGTTAGATC ((((((....)))))) | -30 kcal/mol | 40.6 °C
5 | GATCTATAACTAGATC ((((((....)))))) | -34.2 kcal/mol | 36.7 °C
6 | GATCTATACATAGATC ((((((....)))))) | -37.1 kcal/mol | 46.4 °C
7 | GATCTATACGTAGATC ((((((....)))))) | -40.1 kcal/mol | 45.3 °C
8 | GATCTATAGATAGATC ((((((....)))))) | -32.6 kcal/mol | 39.9 °C
9 | GATCTATCAATAGATC ((((((....)))))) | -33.6 kcal/mol | 42.8 °C
10 | GATCTATCCCTAGATC ((((((....)))))) | -32.4 kcal/mol | 41.4 °C
11 | GATCTATCCTTAGATC ((((((....)))))) | -34.1 kcal/mol | 44.4 °C
12 | GATCTATCTTTAGATC ((((((....)))))) | -24.1 kcal/mol | 43.1 °C
13 | GATCTATGGTTAGATC ((((((....)))))) | -36 kcal/mol | 41.5 °C
14 | GATCTATGTTTAGATC ((((((....)))))) | -32.9 kcal/mol | 43.9 °C
15 | GATCTCAACTGAGATC ((((((....)))))) | -44.1 kcal/mol | 52.1 °C
16 | GATCTCAAGAGAGATC ((((((....)))))) | -32.5 kcal/mol | 49.4 °C
17 | GATCTCAAGCGAGATC ((((((....)))))) | -37.6 kcal/mol | 50.4 °C
18 | GATCTCACATGAGATC ((((((....)))))) | -40.1 kcal/mol | 52.5 °C
19 | GATCTCACCAGAGATC ((((((....)))))) | -31.9 kcal/mol | 54.5 °C
20 | GATCTCACGAAAGTGATC (((..(((....)))))) | -9.7 kcal/mol | 30.2 °C
21 | GATCTCACGGAGATC ((((((...)))))) | -41.9 kcal/mol | 54.1 °C
22 | GATCTCATGGAGATC ((((((...)))))) | -33.9 kcal/mol | 54 °C
23 | GATCTCATTGGAGATC ((((((....)))))) | -38.7 kcal/mol | 52.2 °C
24 | GATCTCCAAGGAGATC ((((((....)))))) | -35 kcal/mol | 55.7 °C

Row | Sequence | folding enthalpy [1] | Tm [2]
25 | GATCTCCAGAGAGATC ((((((....)))))) | -38.8 kcal/mol | 52 °C
26 | GATCTCCAGTGAGATC ((((((....)))))) | -32 kcal/mol | 50.7 °C
27 | GATCTCCCAAGAGATC ((((((....)))))) | -34.3 kcal/mol | 53.4 °C
28 | GATCTCCCAGAGATC ((((((...)))))) | -40 kcal/mol | 53.5 °C
29 | GATCTCCCCGGAGATC ((((((....)))))) | -35.1 kcal/mol | 57.6 °C
30 | GATCTCCCTCGAGATC ((((((....)))))) | -41.1 kcal/mol | 51.7 °C
31 | GATCTCCCTTGAGATC ((((((....)))))) | -39.4 kcal/mol | 52.6 °C
32 | GATCTCCGAAAGGAATC (((.(((....)))))) | -14.4 kcal/mol | 33.3 °C
33 | GATCTCCGAAAGGACATC (((.(((....))).))) | -17 kcal/mol | 30.4 °C
34 | GATCTCCGGGAGATC ((((((...)))))) | -39.7 kcal/mol | 52.8 °C
35 | GATCTCCTACGAGATC ((((((....)))))) | -34.5 kcal/mol | 52.4 °C
36 | GATCTCCTATGAGATC ((((((....)))))) | -39.2 kcal/mol | 53.4 °C
37 | GATCTCCTCGAGATC ((((((...)))))) | -38.6 kcal/mol | 54.5 °C
38 | GATCTCCTGTGAGATC ((((((....)))))) | -45.7 kcal/mol | 52.5 °C
39 | GATCTCCTTAGAGATC ((((((....)))))) | -37.1 kcal/mol | 56.4 °C
40 | GATCTCCTTCGAGATC ((((((....)))))) | -42.5 kcal/mol | 52.1 °C
41 | GATCTCGAAGAGATC ((((((...)))))) | -34.2 kcal/mol | 68.5 °C
42 | GATCTCGAAGGAGATC ((((((....)))))) | -32.9 kcal/mol | 55.1 °C
43 | GATCTCGACGAGATC ((((((...)))))) | -38.9 kcal/mol | 57.4 °C
44 | GATCTCGAGAGAGATC ((((((....)))))) | -32.6 kcal/mol | 63.7 °C
45 | GATCTCGAGCGAGATC ((((((....)))))) | -48.4 kcal/mol | 53.3 °C
46 | GATCTCGAGTGAGATC ((((((....)))))) | -35.7 kcal/mol | 51.8 °C
47 | GATCTCGCGTGAGATC ((((((....)))))) | -34.7 kcal/mol | 53.8 °C
48 | GATCTCGGAAACGAGGTC ((.((((....)))).)) | -50.8 kcal/mol | 50.2 °C

Row | Sequence | folding enthalpy [1] | Tm [2]
49 | GATCTCGGCAGAGATC ((((((....)))))) | -42 kcal/mol | 68.1 °C
50 | GATCTCGGCTGAGATC ((((((....)))))) | -44.5 kcal/mol | 56.5 °C
51 | GATCTCGGTTGAGATC ((((((....)))))) | -30.5 kcal/mol | 53.5 °C
52 | GATCTCGTAGGAGATC ((((((....)))))) | -33.9 kcal/mol | 56.6 °C
53 | GATCTCGTCTGAGATC ((((((....)))))) | -41.8 kcal/mol | 55.3 °C
54 | GATCTCTAACGAGATC ((((((....)))))) | -33.4 kcal/mol | 49.4 °C
55 | GATCTCTATGGAGATC ((((((....)))))) | -42.8 kcal/mol | 54.9 °C
56 | GATCTCTCAAGAGATC ((((((....)))))) | -40.8 kcal/mol | 53.7 °C
57 | GATCTCTCACGAGATC ((((((....)))))) | -37.2 kcal/mol | 51.6 °C
58 | GATCTCTCCAGAGATC ((((((....)))))) | -40.2 kcal/mol | 56.7 °C
59 | GATCTCTCCGAGATC ((((((...)))))) | -40.7 kcal/mol | 56.7 °C
60 | GATCTCTCGCGAGATC ((((((....)))))) | -42.2 kcal/mol | 51.4 °C
61 | GATCTCTCGGGAGATC ((((((....)))))) | -38.3 kcal/mol | 53.5 °C
62 | GATCTCTGCCGAGATC ((((((....)))))) | -37.9 kcal/mol | 51.3 °C
63 | GATCTCTTACGAGATC ((((((....)))))) | -44.7 kcal/mol | 52.2 °C
64 | GATCTCTTCAGAGATC ((((((....)))))) | -40.9 kcal/mol | 60.1 °C
65 | GATCTCTTGGAGATC ((((((...)))))) | -37.8 kcal/mol | 54.4 °C
66 | GATCTGAAAACAGATC ((((((....)))))) | -27.5 kcal/mol | 42.8 °C
67 | GATCTGAAACCAGATC ((((((....)))))) | -29.7 kcal/mol | 43 °C
68 | GATCTGAACCAGATC ((((((...)))))) | -34.6 kcal/mol | 46 °C
69 | GATCTGAACTCAGATC ((((((....)))))) | -38.6 kcal/mol | 48 °C
70 | GATCTGAAGACAGATC ((((((....)))))) | -27.7 kcal/mol | 44.8 °C
71 | GATCTGAATGCAGATC ((((((....)))))) | -30.7 kcal/mol | 47.3 °C
72 | GATCTGACACCAGATC ((((((....)))))) | -34.7 kcal/mol | 46.1 °C

Row | Sequence | folding enthalpy [1] | Tm [2]
73 | GATCTGACGACAGATC ((((((....)))))) | -35 kcal/mol | 48.5 °C
74 | GATCTGAGAACAGATC ((((((....)))))) | -27.5 kcal/mol | 45.1 °C
75 | GATCTGAGCCCAGATC ((((((....)))))) | -29.7 kcal/mol | 47.3 °C
76 | GATCTGAGGTCAGATC ((((((....)))))) | -40.6 kcal/mol | 49.4 °C
77 | GATCTGAGTTCAGATC ((((((....)))))) | -43.7 kcal/mol | 49.9 °C
78 | GATCTGATGACAGATC ((((((....)))))) | -34.8 kcal/mol | 48.8 °C
79 | GATCTGATGGCAGATC ((((((....)))))) | -36.5 kcal/mol | 47.7 °C
80 | GATCTGCAATCAGATC ((((((....)))))) | -36.7 kcal/mol | 47.2 °C
81 | GATCTGCACCCAGATC ((((((....)))))) | -33.4 kcal/mol | 47.8 °C
82 | GATCTGCACTCAGATC ((((((....)))))) | -34.1 kcal/mol | 48.9 °C
83 | GATCTGCAGCCAGATC ((((((....)))))) | -32.6 kcal/mol | 48.9 °C
84 | GATCTGCCAGCAGATC ((((((....)))))) | -38.6 kcal/mol | 57.7 °C
85 | GATCTGCCGCCAGATC ((((((....)))))) | -31.9 kcal/mol | 51.4 °C
86 | GATCTGCCGTCAGATC ((((((....)))))) | -37.8 kcal/mol | 50.2 °C
87 | GATCTGCGAAAGCACATC (((.(((....))).))) | -13.5 kcal/mol | 30.4 °C
88 | GATCTGCGACAGATC ((((((...)))))) | -26.2 kcal/mol | 47.3 °C
89 | GATCTGCGGACAGATC ((((((....)))))) | -28.2 kcal/mol | 50.4 °C
90 | GATCTGCGTACAGATC ((((((....)))))) | -36.4 kcal/mol | 53.9 °C
91 | GATCTGCGTGCAGATC ((((((....)))))) | -34.5 kcal/mol | 66.7 °C
92 | GATCTGCTCCAGATC ((((((...)))))) | -31.1 kcal/mol | 50.4 °C
93 | GATCTGGATCAGATC ((((((...)))))) | -29.6 kcal/mol | 47.9 °C
94 | GATCTGGATCCAGATC ((((((....)))))) | -55.9 kcal/mol | 54.1 °C
95 | GATCTGGGGGCAGATC ((((((....)))))) | -41 kcal/mol | 51 °C
96 | GATCTGGGTCAGATC ((((((...)))))) | -35.9 kcal/mol | 48.6 °C
